In ChEMBL document CHEMBL1126782, “Synthesis and pharmacological evaluation of 1-phenyl-3-amino-1,2,3,4-tetrahydronaphthalenes as ligands for a novel receptor with sigma-like neuromodulatory activity” (J Med Chem, 1993):

How the values were obtained:
D(2) dopamine receptor [1] = biological target: T1, D(2) dopamine receptor (Rattus norvegicus, UniProt P61169); test: Binding affinity against dopamine receptor D2 from rat striatal homogenates using [3H]YM-09151-2
Summary of the method: (§1)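 Competition binding with rat striatal homogenates in Tris-HCl, pH 7.4, containing 150 mM NaCl at 30 °C. […] Nonspecific binding was defined by (+)-butaclamol. Six or more concentrations bracketing the IC50 were run in duplicate, with three replications. IC50 values came from curve fitting.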

D(1A) dopamine receptor [2] = biological target: T2, D(1A) dopamine receptor (Rattus norvegicus, UniProt P18901); test: Binding affinity against dopamine receptor D1 from rat striatal homogenates, using [3H]SCH-23390 as radioligand.
T2 sequence (P18901 whole entry): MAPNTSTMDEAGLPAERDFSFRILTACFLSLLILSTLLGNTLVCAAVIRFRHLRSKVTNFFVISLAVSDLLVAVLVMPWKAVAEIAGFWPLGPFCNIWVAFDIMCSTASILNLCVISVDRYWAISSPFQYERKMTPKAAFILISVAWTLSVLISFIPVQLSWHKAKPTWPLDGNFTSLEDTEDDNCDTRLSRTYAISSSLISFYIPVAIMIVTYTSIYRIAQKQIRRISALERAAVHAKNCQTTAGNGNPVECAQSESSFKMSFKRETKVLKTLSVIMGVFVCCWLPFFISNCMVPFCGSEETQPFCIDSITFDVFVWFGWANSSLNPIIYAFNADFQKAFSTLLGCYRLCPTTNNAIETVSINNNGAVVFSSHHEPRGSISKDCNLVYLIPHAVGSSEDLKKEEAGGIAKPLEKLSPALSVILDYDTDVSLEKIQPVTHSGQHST
Summary of the method: (§2)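 Competition binding with rat striatal homogenates in Tris-HCl, pH 7.4, with 150 mM NaCl at 30 °C. […] Nonspecific binding was defined by 0.3 μM cis-(Z)-flupenthixol. Six or more concentrations bracketing the IC50 were run in duplicate, with three replications. IC50 values came from curve fitting.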

[3] = biological target: Tyrosine 3-monooxygenase (Rattus norvegicus) (UniProt P04177); test: Tyrosine hydroxylase activity at 0.1 uM in rat striatal minces; assay type: functional
Chain of Tyrosine 3-monooxygenase (Rattus norvegicus) (P04177 whole entry): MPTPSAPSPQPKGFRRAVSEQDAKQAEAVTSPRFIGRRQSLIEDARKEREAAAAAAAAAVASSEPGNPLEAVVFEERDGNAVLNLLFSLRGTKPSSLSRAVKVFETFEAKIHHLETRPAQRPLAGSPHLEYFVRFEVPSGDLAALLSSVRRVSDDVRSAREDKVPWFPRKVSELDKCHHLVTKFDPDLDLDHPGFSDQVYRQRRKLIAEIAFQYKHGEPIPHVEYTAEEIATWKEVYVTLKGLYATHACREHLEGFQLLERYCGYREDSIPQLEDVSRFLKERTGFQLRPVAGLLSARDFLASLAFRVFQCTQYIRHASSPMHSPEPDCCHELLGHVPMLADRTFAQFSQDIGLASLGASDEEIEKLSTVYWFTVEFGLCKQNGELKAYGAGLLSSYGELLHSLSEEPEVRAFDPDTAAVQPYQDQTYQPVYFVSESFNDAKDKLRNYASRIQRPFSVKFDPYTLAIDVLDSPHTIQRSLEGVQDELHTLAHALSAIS

D(1A) dopamine receptor [4] = biological target: T2, D(1A) dopamine receptor; test: Binding affinity against dopamine receptor D1 from rat striatal homogenates, using [3H]SCH-23,390 as radioligand; summary of the method: as §2
[5] = biological target: Tyrosine 3-monooxygenase (Rattus norvegicus) (UniProt P04177); test: Tyrosine hydroxylase activity at 0.1 uM in rat striatal minces; effect blocked by BMY-14802; assay type: functional
D(2) dopamine receptor [6] = biological target: T1, D(2) dopamine receptor; test: Binding affinity against dopamine receptor D2 from rat striatal homogenates, using [3H]YM-09151-2 as radioligand; summary of the method: as §1
[7] = biological target: Tyrosine 3-monooxygenase (Rattus norvegicus) (UniProt P04177); test: Tyrosine hydroxylase activity at 0.1 uM in rat striatal minces; effect not blocked by BMY-14802; assay type: functional
[8] = biological target: Tyrosine 3-monooxygenase (Rattus norvegicus) (UniProt P04177); test: Tyrosine hydroxylase activity at 0.1 uM in rat striatal minces; effect not blocked bt BMY-14802; assay type: functional

T1 sequence (P61169 whole entry): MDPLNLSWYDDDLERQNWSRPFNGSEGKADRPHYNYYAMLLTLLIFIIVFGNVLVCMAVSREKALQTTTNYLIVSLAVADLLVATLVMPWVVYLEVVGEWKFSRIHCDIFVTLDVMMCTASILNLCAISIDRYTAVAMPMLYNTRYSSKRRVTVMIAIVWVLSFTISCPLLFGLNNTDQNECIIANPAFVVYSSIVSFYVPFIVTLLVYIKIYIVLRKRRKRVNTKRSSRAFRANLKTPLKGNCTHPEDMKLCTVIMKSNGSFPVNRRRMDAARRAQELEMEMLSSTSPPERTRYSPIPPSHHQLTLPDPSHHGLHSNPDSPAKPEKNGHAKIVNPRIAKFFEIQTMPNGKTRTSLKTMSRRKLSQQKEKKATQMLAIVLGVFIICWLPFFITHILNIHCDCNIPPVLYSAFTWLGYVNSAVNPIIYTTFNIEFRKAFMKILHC

| SMILES | IC50 (D(2) dopamine receptor [1]) | IC50 (D(1A) dopamine receptor [2]) | Control [3] | further results |
| --- | --- | --- | --- | --- |
| C=CCN(CC=C)C1Cc2ccccc2C(c2ccccc2)C1 (configuration not stated) | 4 µM | 10 µM | 104% | – |
| CN(C)[C@H]1Cc2cc(Cl)c(O)cc2[C@H](c2ccccc2)C1 | 4.13 µM | – | – | IC50 (D(1A) dopamine receptor [4]): 1.89 µM; Control [5]: 128% |
| C=CCN(C)C1Cc2ccccc2C(c2ccccc2)C1 (configuration not stated) | – | – | 72% | – |
| CN(C)C1Cc2ccccc2C(c2ccccc2)C1 (configuration not stated) | – | – | 101% | – |
| CN(C)[C@H]1CCc2ccccc2[C@H]1c1ccccc1 | – | – | 111% | – |
| NC1Cc2cc(O)c(O)cc2C(c2ccccc2)C1 (cis isomer) [listing 1 of 2 here] | > 10 µM | > 30 µM | – | – |
| CN(C)C1Cc2cc(O)c(O)cc2C(c2ccccc2)C1 (cis isomer) [listing 1 of 2 here] | > 5 µM | > 1 µM | – | – |
| CN(C)C1Cc2cc(Cl)c(O)cc2C(c2ccccc2)C1 (cis isomer) | – | – | 94% | – |
| CN(C)C1Cc2cc(O)c(O)cc2C(c2ccccc2)C1 (cis isomer) [listing 2 of 2 here] | – | – | 100% | – |
| NC1Cc2cc(O)c(O)cc2C(c2ccccc2)C1 (cis isomer) [listing 2 of 2 here] | – | – | 95% | – |
| NC1Cc2cc(O)c(O)cc2C(c2ccccc2)C1 (trans isomer) [listing 1 of 2 here] | > 30 µM | > 30 µM | – | – |
| C=CCNC1Cc2ccccc2C(c2ccccc2)C1 (trans isomer) | 6 µM | 10 µM | 102% | – |
| CN(C)C1Cc2cc(O)c(O)cc2C(c2ccccc2)C1 (trans isomer) [listing 1 of 2 here] | > 5 µM | > 10 µM | – | – |
| NC1Cc2ccccc2C(c2ccccc2)C1 (trans isomer) | > 10 µM | > 10 µM | 86% | – |
| CNC1Cc2cc(Cl)c(O)cc2C(c2ccccc2)C1 (trans isomer) | – | – | 99% | IC50 (D(2) dopamine receptor [6]): 10 µM; IC50 (D(1A) dopamine receptor [4]): 0.849 µM |
| CCN(CC)C1Cc2ccccc2C(c2ccccc2)C1 (trans isomer) | – | – | 95% | – |
| CN(C)C1Cc2cc(O)c(O)cc2C(c2ccccc2)C1 (trans isomer) [listing 2 of 2 here] | – | – | – | Control [7]: 75% |
| NC1Cc2cc(O)c(O)cc2C(c2ccccc2)C1 (trans isomer) [listing 2 of 2 here] | – | – | – | Control [8]: 71% |
